The text below walks through data of ChEMBL document CHEMBL1151267, “Nematicidal epipolysulfanyldioxopiperazines from Gliocladium roseum” (2005).

Format in all cases: functional
What all share (conditions): read-out: ED50 (the source's name)

One test deals with Panagrellus redivivus. The test is described as follows: Antinematodal activity against Panagrellus redivivus after 24 hrs by microscopy. An outline of the steps:
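P. redivivus were kept in aseptic liquid Basal Heme medium at room temperature and subcultured before testing. Worms were suspended in physiological saline and diluted to 20-25 per 48 μL aliquot, with triplicate wells per treatment. 2 μL of 50% DMSO, alone or with compound, was added. Plates were covered and humidified, and mortality was scored microscopically at 24 h.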

Test [1] relates to Bursaphelenchus xylophilus. The test is described as follows: Antinematodal activity against Bursaphelenchus xylophilus after 24 hrs by microscopy. A digest of the protocol: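 B. xylophilus were grown on PDB agar carrying Botrytis cinerea, kept at room temperature and subcultured before the assay. They were diluted in physiological saline to 20-25 worms per 48 μL and dispensed into three wells per treatment. 2 μL of 50% DMSO, with or without compound, was added. Plates were covered and held in a humid chamber. Dead worms were counted microscopically at 24 h.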

The test system of the next test is Caenorhabditis elegans. The test is described as follows: Antinematodal activity against Caenorhabditis elegans after 24 hrs by microscopy. A digest of the protocol: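 C. elegans were grown on NG agar carrying an E. coli strain, kept at room temperature and subcultured before the assay. Worms in physiological saline were diluted to 20-25 per 48 μL, with three wells per treatment. Each well received 2 μL of 50% DMSO or 50% DMSO containing compound. Plates were covered in a humid chamber, and dead worms were counted by microscopy after 24 h.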

Values after ≈ are worked out from the molar mass of the structure shown. Where only a bound is given, the exact number is not on record here.

As to `CN1C(=O)[C@]23SS[C@]1(C)C(=O)N2[C@H]1Nc2ccccc2[C@@]1(c1c[nH]c2ccccc12)[C@@H]3O` [GLIOCLADINE C], the EC50 in the test with Panagrellus redivivus is 250 µg/mL (≈ 538 µM); in test [1], more than 400 µg/mL; in the test on Caenorhabditis elegans, 200 µg/mL (≈ 431 µM).

On to `CN1C(=O)[C@]23SS[C@@]1(C)C(=O)N2[C@H]1Nc2ccccc2[C@@]1([C@@]12c4ccccc4N[C@@H]1N1C(=O)[C@@]4(C)SS[C@]1(C(=O)N4C)[C@H]2O)[C@@H]3O` [VERTICILLIN A], for which the EC50 is 80 µg/mL (≈ 115 µM) in the test on Panagrellus redivivus, more than 400 µg/mL in test [1] and 30 µg/mL (≈ 43.1 µM) with Caenorhabditis elegans.

On to `CN1C(=O)[C@]23SSSS[C@]1(C)C(=O)N2[C@H]1Nc2ccccc2[C@@]1(c1c[nH]c2ccccc12)[C@@H]3O` [GLIOCLADINE E], for which the values for the EC50 (in the test on Panagrellus redivivus; in test [1]; with Caenorhabditis elegans) were 250 µg/mL (≈ 473 µM), more than 400 µg/mL and 200 µg/mL (≈ 378 µM), respectively.

In the case of `CC[C@@]12SS[C@]3(C(=O)N1C)[C@@H](O)[C@]1([C@@]45c6ccccc6N[C@@H]4N4C(=O)[C@@]6(C)SS[C@]4(C(=O)N6C)[C@H]5O)c4ccccc4N[C@@H]1N3C2=O`, the EC50 is 80 µg/mL (≈ 113 µM) in the test on Panagrellus redivivus, more than 400 µg/mL in test [1] and 50 µg/mL (≈ 70.3 µM) in the test on Caenorhabditis elegans.

Consider `CN1C(=O)C23SSSS[C@]1(C)C(=O)N2[C@H]1Nc2ccccc2[C@@]1([C@@]12c4ccccc4N[C@@H]1N1C(=O)[C@@]4(C)SS[C@]1(C(=O)N4C)[C@H]2O)[C@@H]3O` [GLIOCLADINE B], for which the EC50 in the test with Panagrellus redivivus is 25 µg/mL (≈ 32.9 µM); in test [1], more than 400 µg/mL; with Caenorhabditis elegans, 30 µg/mL (≈ 39.4 µM).

Regarding `CN1C(=O)[C@@]23C[C@]4([C@@]56c7ccccc7N[C@@H]5N5C(=O)[C@@]7(C)SS[C@]5(C(=O)N7C)[C@H]6O)c5ccccc5N[C@@H]4N2C(=O)[C@]1(C)SS3`, the results for the EC50 (with Panagrellus redivivus; in test [1]; in the test on Caenorhabditis elegans) were 40 µg/mL (≈ 58.7 µM), more than 400 µg/mL and 10 µg/mL (≈ 14.7 µM), respectively.

Take `CN1C(=O)[C@]23SSS[C@]1(C)C(=O)N2[C@H]1Nc2ccccc2[C@@]1([C@@]12c4ccccc4N[C@@H]1N1C(=O)[C@@]4(C)SS[C@]1(C(=O)N4C)[C@H]2O)[C@@H]3O` [GLIOCLADINE A]: the EC50 is 50 µg/mL (≈ 68.6 µM) in the test on Panagrellus redivivus, more than 400 µg/mL in test [1] and 25 µg/mL (≈ 34.3 µM) with Caenorhabditis elegans.

For the compound `CN1C(=O)[C@]23SSS[C@]1(C)C(=O)N2[C@H]1Nc2ccccc2[C@@]1(c1c[nH]c2ccccc12)[C@@H]3O` [GLIOCLADINE D], the EC50 in the test on Panagrellus redivivus was 250 µg/mL (≈ 503 µM); in test [1], more than 400 µg/mL; with Caenorhabditis elegans, 200 µg/mL (≈ 403 µM).
